The source made the active and inactive calls. The rule behind the calls is not given here.
How the values were obtained:
Cannabinoid receptor 2 [1] = target: T1, Cannabinoid receptor 2 (Homo sapiens, UniProt P34972); test: Inverse agonist activity at CB2 receptor (unknown origin) expressed in HEK cells assessed as increase in cAMP production measured at 50 mins by ACTOne dye-based fluorescence assay in presence of forskolin and Ro 20-1724; assay type: functional, cell-based, HEK293
Outline: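 HEK-CNG+CB1 or HEK-CNG+CB2 cells, plus parental HEK-CNG, were plated at 50,000 cells/well in DMEM with 10% FBS the day before. Membrane potential dye was loaded for 1 h in the dark at room temperature. At least six biological replicates were run, with non-linear fitting.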

Cannabinoid receptor 1 [2] = target: T2, Cannabinoid receptor 1 (Homo sapiens, UniProt P21554); test: Inverse agonist activity at CB1 receptor (unknown origin) expressed in HEK cells assessed as increase in cAMP production measured at 50 mins by ACTOne dye-based fluorescence assay in presence of forskolin and Ro 20-1724; assay type: functional, cell-based, HEK293
Outline: (§1)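 HEK-CNG+CB1 or HEK-CNG+CB2 cells, plus parental HEK-CNG, were plated at 50,000 cells/well in DMEM with 10% FBS the day before. Membrane potential dye was loaded for 1 h in the dark at room temperature. Ligands were added at 5x10⁻⁶ to 5x10⁻¹⁰ final, with 25 µM Ro 20-1724 and 800 nM forskolin, in DPBS with 2.5% DMSO. Fluorescence (Ex 540, Em 590 nm) was read at 50 min. At least six biological replicates were run, with non-linear fitting.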

Homo sapiens = species on record: Homo sapiens; test: Selectivity ratio of Ki for CB1 receptor (unknown origin) to Ki for CB2 receptor (unknown origin)
Cannabinoid receptor 1 [3] = target: T2, Cannabinoid receptor 1; test: Displacement of [3H]-CP55940 from CB1 receptor (unknown origin) expressed in HEK-CNG cell membranes after 90 mins by liquid scintillation counting analysis
Cannabinoid receptor 1 [4] = target: T2, Cannabinoid receptor 1; test: Inverse agonist activity at CB1 receptor (unknown origin) expressed in HEK cells assessed as increase in cAMP production at 5 x 10^-6 to 5 x 10^-10 M measured at 50 mins by ACTOne dye-based fluorescence assay in presence of forskolin and Ro 20-1724 relative to control; assay type: functional, cell-based; conditions: HEK293; outline: as §1
Cannabinoid receptor 2 [5] = target: T1, Cannabinoid receptor 2; test: Inverse agonist activity at CB2 receptor (unknown origin) expressed in HEK cells assessed as increase in cAMP production at 5 x 10^-6 to 5 x 10^-10 M measured at 50 mins by ACTOne dye-based fluorescence assay in presence of forskolin and Ro 20-1724 relative to control; assay type: functional, cell-based; conditions: HEK293; outline: as §1
Cannabinoid receptor 2 [6] = target: T1, Cannabinoid receptor 2; test: Displacement of [3H]-CP55940 from CB2 receptor (unknown origin) expressed in HEK-CNG cell membranes after 90 mins by liquid scintillation counting analysis
Cannabinoid receptor 2 [7] = target: T1, Cannabinoid receptor 2; test: Non-competitive antagonist activity at CB2 receptor (unknown origin) expressed in HEK cells incubated in dark condition for 30 mins prior to CP55940 addition measured at 50 mins by Schild plot analysis; assay type: cell-based; conditions: HEK293
Outline: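 HEK-CNG+CB2 cells were loaded with membrane potential dye. After 30 min, antagonist in DPBS with 2.5% DMSO was added and incubated 30 more min in the dark at room temperature. CP 55,940 was then added with 25 µM Ro 20-1724 and 800 nM forskolin (final). Fluorescence was read at 50 min.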

T2 sequence (P21554 whole entry): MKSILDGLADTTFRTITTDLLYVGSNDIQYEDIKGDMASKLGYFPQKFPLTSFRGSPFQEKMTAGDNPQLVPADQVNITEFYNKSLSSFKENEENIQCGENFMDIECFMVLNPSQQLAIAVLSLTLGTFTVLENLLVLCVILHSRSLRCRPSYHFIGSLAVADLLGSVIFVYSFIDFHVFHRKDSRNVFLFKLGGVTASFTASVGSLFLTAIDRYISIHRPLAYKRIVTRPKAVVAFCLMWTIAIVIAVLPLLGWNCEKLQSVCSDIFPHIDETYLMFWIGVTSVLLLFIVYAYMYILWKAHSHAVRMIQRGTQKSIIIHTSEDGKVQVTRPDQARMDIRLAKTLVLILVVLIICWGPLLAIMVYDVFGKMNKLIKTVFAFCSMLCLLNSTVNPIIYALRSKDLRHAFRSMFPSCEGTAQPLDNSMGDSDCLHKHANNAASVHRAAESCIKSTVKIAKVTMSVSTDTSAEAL
T1 sequence (P34972 whole entry): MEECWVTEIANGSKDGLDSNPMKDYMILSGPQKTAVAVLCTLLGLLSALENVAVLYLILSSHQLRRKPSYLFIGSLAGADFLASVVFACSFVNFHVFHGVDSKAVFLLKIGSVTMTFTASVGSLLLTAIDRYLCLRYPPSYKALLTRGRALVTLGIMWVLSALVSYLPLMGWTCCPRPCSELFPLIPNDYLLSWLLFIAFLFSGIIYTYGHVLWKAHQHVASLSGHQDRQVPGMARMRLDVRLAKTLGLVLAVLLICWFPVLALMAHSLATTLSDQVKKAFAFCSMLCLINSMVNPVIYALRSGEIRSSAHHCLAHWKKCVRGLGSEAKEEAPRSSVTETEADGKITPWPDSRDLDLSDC

SMILES | EC50 (Cannabinoid receptor 2 [1]; read-out: EC50) | EC50 (Cannabinoid receptor 1 [2]; hek293) | Ratio Ki (Homo sapiens) | Ki (Cannabinoid receptor 1 [3]) | Efficacy (Cannabinoid receptor 1 [4]) | Efficacy (Cannabinoid receptor 2 [5]) | Ki (Cannabinoid receptor 2 [6]) | inhibition (Cannabinoid receptor 2 [7]) | EC50 (Cannabinoid receptor 2 [1]; hek293) | EC50 (Cannabinoid receptor 1 [2]; read-out: EC50)
Cc1ccc(C(=O)c2cc(O)c(-c3cc(Cl)cc(Cl)c3)c(O)c2)cc1 | 0.118 µM | Not Active | 36.6 | 9.43 µM | inactive | 230% | 0.258 µM | – | – | –
CCc1ccc(C(=O)c2cc(O)c(-c3cc(Cl)cc(Cl)c3)c(O)c2)cc1 | 0.0295 µM | Not Active | – | 1.14 µM | – | 52.2% | 0.0376 µM | Active | – | –
O=C(c1ccccc1)c1cc(O)c(-c2cc(Cl)cc(Cl)c2)c(O)c1 | – | Not Active | 39.4 | – | inactive | 54.8% | – | Active | – | –
COc1cc(C(=O)c2ccc(Cl)cc2)cc(OC)c1-c1cc(Cl)cc(Cl)c1 | – | Not Active | – | > 10 µM | – | – | > 10 µM | – | Not Active | –
CCCCc1ccc(C(=O)c2cc(OC)c(-c3cc(Cl)cc(Cl)c3)c(OC)c2)cc1 | – | Not Active | – | > 10 µM | inactive | inactive | > 10 µM | – | Not Active | –
CCc1cccc(C(=O)c2cc(O)c(-c3cc(Cl)cc(Cl)c3)c(O)c2)c1 | > 5 µM | Not Active | > 5.82 | > 10 µM | inactive | 184% | 1.72 µM | – | – | –
CCCCc1ccc(C(=O)c2cc(O)c(-c3cc(Cl)cc(Cl)c3)c(OC)c2)cc1 | > 5 µM | Not Active | – | > 10 µM | – | 108% | > 10 µM | – | – | –
COc1cc(C(=O)c2ccc(Cl)cc2)cc(O)c1-c1cc(Cl)cc(Cl)c1 | > 5 µM | – | – | > 10 µM | 71.3% | 97.5% | > 10 µM | – | – | 2.88 µM
COc1cc(C(=O)c2ccc(C)cc2)cc(OC)c1-c1cc(Cl)cc(Cl)c1 | – | Not Active | – | > 10 µM | inactive | inactive | > 10 µM | – | Not Active | –
CC(C)c1ccc(C(=O)c2cc(O)c(-c3cc(Cl)cc(Cl)c3)c(O)c2)cc1 | 0.182 µM | Not Active | – | 3.33 µM | – | 56% | 0.161 µM | – | – | –
Cc1cc(C)cc(C(=O)c2cc(O)c(-c3cc(Cl)cc(Cl)c3)c(O)c2)c1 | – | Not Active | – | > 10 µM | inactive | inactive | > 10 µM | – | Not Active | –
O=C(c1ccc(C(F)(F)F)cc1)c1cc(O)c(-c2cc(Cl)cc(Cl)c2)c(O)c1 | > 5 µM | – | – | > 10 µM | 37% | 49.7% | > 10 µM | – | – | > 5 µM
O=C(c1cccc(C(F)(F)F)c1)c1cc(O)c(-c2cc(Cl)cc(Cl)c2)c(O)c1 | – | Not Active | – | 4.13 µM | – | – | > 10 µM | – | Not Active | –
CC(C)(C)c1ccc(C(=O)c2cc(O)c(-c3cc(Cl)cc(Cl)c3)c(O)c2)cc1 | 3.97 µM | Not Active | – | 2.53 µM | – | 275% | 3.17 µM | – | – | –
Cc1ccc(Cn2nc(C(=O)NC3C4(C)CCC(C4)C3(C)C)cc2-c2ccc(Cl)c(C)c2)cc1 (configuration not stated) [SR-144528] | – | Not Active | – | – | inactive | 80.8% | – | – | – | –
O=C(c1ccc(O)cc1)c1cc(O)c(-c2cc(Cl)cc(Cl)c2)c(O)c1 | > 5 µM | Not Active | – | > 10 µM | inactive | 75.6% | > 10 µM | – | – | –
CCCCCCC(=O)c1cc(O)c(-c2cc(Cl)cc(Cl)c2)c(O)c1 | – | Not Active | – | > 10 µM | – | – | > 10 µM | – | Not Active | –
O=C(c1cc(O)c(-c2cc(Cl)cc(Cl)c2)c(O)c1)C1CCCCC1 | 2.54 µM | – | 0.19 | 0.299 µM | inactive | inactive | 1.59 µM | – | – | > 5 µM
CCCc1ccc(C(=O)c2cc(O)c(-c3cc(Cl)cc(Cl)c3)c(O)c2)cc1 | 0.0288 µM | Not Active | – | > 10 µM | – | 50% | 0.0599 µM | – | – | –
CCCCc1ccc(C(=O)c2cc(O)c(-c3cc(Cl)cc(Cl)c3)c(O)c2)cc1 | 0.254 µM | Not Active | > 21.5 | > 10 µM | inactive | 176% | 0.464 µM | Active | – | –
COc1cc(C(=O)c2ccc(C)cc2)cc(O)c1-c1cc(Cl)cc(Cl)c1 | > 5 µM | Not Active | – | > 10 µM | – | 129% | > 10 µM | – | – | –
Cc1cccc(C(=O)c2cc(O)c(-c3cc(Cl)cc(Cl)c3)c(O)c2)c1 | – | Not Active | – | > 10 µM | – | – | 2.62 µM | – | Not Active | –
O=C(c1ccc(Cl)cc1)c1cc(O)c(-c2cc(Cl)cc(Cl)c2)c(O)c1 | 0.0897 µM | – | 38.5 | 4.65 µM | 169% | 119% | 0.121 µM | – | – | 3.28 µM

From ChEMBL document CHEMBL3603733, “Synthesis and biological evaluation of (3',5'-dichloro-2,6-dihydroxy-biphenyl-4-yl)-aryl/alkyl-methanone selective CB2 inverse agonist” (Bioorg Med Chem, 2015)
